17 compounds from ChEMBL document CHEMBL1129449 (J Med Chem, 1996) can be followed below.

In experiment [1] the target is D(1A) dopamine receptor (Rattus norvegicus, UniProt P18901). In words: Binding affinity at Dopamine receptor D1 in rat neostriatum by [3H]-SCH- 23390 displacement. The class given is tissue-based, Striatum. Summed up: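 Tissue: sections of neostriatum from male Sprague–Dawley rats (250–300 g). Test substances dissolved in distilled water. Values are mean ± SEM of five to seven independent experiments, each run in triplicate.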
Chain of D(1A) dopamine receptor (P18901 whole entry): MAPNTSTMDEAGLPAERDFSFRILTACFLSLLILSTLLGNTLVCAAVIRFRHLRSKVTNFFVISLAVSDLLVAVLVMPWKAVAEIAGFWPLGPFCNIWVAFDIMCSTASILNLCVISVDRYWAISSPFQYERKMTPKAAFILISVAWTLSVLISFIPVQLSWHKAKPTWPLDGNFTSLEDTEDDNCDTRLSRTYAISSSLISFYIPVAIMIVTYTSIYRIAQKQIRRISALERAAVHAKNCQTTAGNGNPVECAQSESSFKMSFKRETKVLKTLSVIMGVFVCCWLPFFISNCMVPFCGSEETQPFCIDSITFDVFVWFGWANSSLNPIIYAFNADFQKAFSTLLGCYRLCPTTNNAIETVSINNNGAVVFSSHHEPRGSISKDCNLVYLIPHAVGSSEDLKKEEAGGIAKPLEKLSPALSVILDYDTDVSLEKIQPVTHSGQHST

Experiment [2] concerns the target D(2) dopamine receptor (Rattus norvegicus, UniProt P61169). Briefly: Binding affinity at Dopamine receptor D2 in rat neostriatum frozen sections by [3H]-spiperone displacement.

Where only a bound is given, the exact number is not on record here.

Chain of D(2) dopamine receptor (P61169 whole entry): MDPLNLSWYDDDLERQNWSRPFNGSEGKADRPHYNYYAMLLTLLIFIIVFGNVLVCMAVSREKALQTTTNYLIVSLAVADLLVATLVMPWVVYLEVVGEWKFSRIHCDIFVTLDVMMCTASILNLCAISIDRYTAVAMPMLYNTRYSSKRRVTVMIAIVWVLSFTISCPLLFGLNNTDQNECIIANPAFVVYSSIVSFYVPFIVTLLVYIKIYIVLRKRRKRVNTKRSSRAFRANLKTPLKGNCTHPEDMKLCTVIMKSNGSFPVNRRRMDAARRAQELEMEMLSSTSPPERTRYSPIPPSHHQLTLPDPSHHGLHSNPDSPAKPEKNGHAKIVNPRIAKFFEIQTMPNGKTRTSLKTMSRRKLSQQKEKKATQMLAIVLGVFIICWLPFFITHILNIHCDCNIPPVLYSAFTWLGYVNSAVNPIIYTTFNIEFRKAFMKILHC

As to `C[C@@]1(c2ccccc2)c2cc(O)c(O)cc2C[C@@]1(C)N`, the Ki in experiment [1] is 5.5 nM; in experiment [2] it was above 1000 nM.

As for `CCCN(C)[C@@H]1Cc2cc(O)ccc2[C@H]1c1ccccc1` (stereo in doubt; (-)-17b), the Ki in experiment [1] and in experiment [2] was above 1000 nM throughout.

For `C=CCN(C)[C@@H]1Cc2ccc(O)cc2[C@H]1c1ccccc1` (stereo in doubt; (-)-16a), the values for the Ki in experiment [1] and in experiment [2] were 0.79 nM and 0.43 nM, respectively.

Take `N[C@@H]1Cc2ccc(O)cc2[C@H]1c1ccccc1` (stereo in doubt; (+)-14a): the Ki came out at 2.5 nM in experiment [1] and 0.59 nM in experiment [2].

On to `CCCN(CCC)[C@@H]1Cc2ccc(O)cc2[C@H]1c1ccccc1` (stereo in doubt; (-)-15a), for which the Ki in experiment [1] came out at 26.4 nM; in experiment [2], 0.84 nM.

For `C=CCN(C)[C@@H]1Cc2cc(O)ccc2[C@H]1c1ccccc1` (stereo in doubt; (+)-16b), the Ki in experiment [1] and in experiment [2] was above 1000 nM each time.

As for `C=CCN(C)[C@@H]1Cc2ccc(O)cc2[C@H]1c1ccccc1` (stereo in doubt; (+)-16a), the inhibitory constant (Ki) turned out to be 3 nM in experiment [1] and 37.5 nM in experiment [2].

Turning to `CCCN(CCC)[C@@H]1Cc2cc(O)ccc2[C@H]1c1ccccc1` (stereo in doubt; (+)-15b), the values for the inhibition constant Ki in experiment [1] and in experiment [2] were 1.4 nM and above 1000 nM, respectively.

Regarding `CCCN(CCC)[C@@H]1Cc2cc(O)ccc2[C@H]1c1ccccc1` (stereo in doubt; (-)-15b), the Ki in experiment [1] is 1.76 nM; in experiment [2] it was above 1000 nM.

As for `CCCN(C)[C@@H]1Cc2ccc(O)cc2[C@H]1c1ccccc1` (stereo in doubt; (-)-17a), the Ki in experiment [1] stood at 0.88 nM; in experiment [2], 0.34 nM.

Consider `N[C@@H]1Cc2cc(O)ccc2[C@H]1c1ccccc1` (stereo in doubt; (-)-14b), for which the values for the Ki in experiment [1] and in experiment [2] were 18.7 nM and above 1000 nM, respectively.

Turning to `N[C@@H]1Cc2cc(O)ccc2[C@H]1c1ccccc1` (stereo in doubt; (+)-14b), the figures for the Ki in experiment [1] and in experiment [2] were 1.87 nM and above 1000 nM, respectively.

As for `CCCN(CCC)[C@@H]1Cc2ccc(O)cc2[C@H]1c1ccccc1` (stereo in doubt; (+)-15a), the inhibition constant Ki in experiment [1] worked out at 28.5 nM; in experiment [2], 51.5 nM.

For the compound `CCCN(C)[C@@H]1Cc2ccc(O)cc2[C@H]1c1ccccc1` (stereo in doubt; (+)-17a), the Ki is 0.9 nM in experiment [1] and 0.3 nM in experiment [2].

`C=CCN(C)[C@@H]1Cc2cc(O)ccc2[C@H]1c1ccccc1` (stereo in doubt; (-)-16b): the Ki in experiment [1] and in experiment [2] was above 1000 nM throughout.

Take `N[C@@H]1Cc2ccc(O)cc2[C@H]1c1ccccc1` (stereo in doubt; (-)-14a): the Ki was 34.5 nM in experiment [1] and 0.89 nM in experiment [2].

For `CCCN(C)[C@@H]1Cc2cc(O)ccc2[C@H]1c1ccccc1` (stereo in doubt; (+)-17b), the inhibitory constant (Ki) in experiment [1] and in experiment [2] was above 1000 nM in each case.
